Experimental data as given in ChEMBL document CHEMBL4765301, “Discovery of novel TNNI3K inhibitor suppresses pyroptosis and apoptosis in murine myocardial infarction injury” (Eur J Med Chem, 2020).
Calls of active or inactive are those of the source. No cut-off for these calls is given here.

Experiments:
H9c2 [1] = assay: Effect on TNNI3K expression in rat H9c2 cells at 0.5 to 1 uM by Western blot analysis; assay type: functional, cell-based; conditions: dose 0.5-1 µM
In short: (§1)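 H9c2 cells under OGD were treated with saline or 0.5 or 1.0 µM inhibitor. Cells were trypsinised, washed in cold PBS, lysed in RIPA with sonication and centrifuged 30 min. Total protein was quantified and separated by SDS-PAGE, then transferred to PVDF. Blots were probed with primary and secondary antibodies and detected by ECL.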

H9c2 [2] = assay: Inhibition of OGD-induced apoptosis in rat H9c2 cells assessed as early apoptotic cells at 1 uM incubated for 24 hrs by annexinV-FITC and PI staining based flow cytometry analysis (reference value: 3.53 %); assay type: functional
H9c2 [3] = assay: Inhibition of OGD-induced apoptosis in rat H9c2 cells assessed as reduction in ASC level at 0.5 to 1 uM by Western blot analysis; assay type: functional, cell-based; conditions: dose 0.5-1 µM; in short: as §1
H9c2 [4] = assay: Inhibition of OGD-induced apoptosis in rat H9c2 cells assessed as reduction in caspase1 level at 0.5 to 1 uM by Western blot analysis; assay type: functional, cell-based; conditions: dose 0.5-1 µM; in short: as §1
[5] = target: Mitogen-activated protein kinase 1 and 3 (ERK2 and ERK1) (Rattus norvegicus) (UniProt P63086+P21708); assay: Inhibition of ERK1/2 phosphorylation in rat H9c2 cells at 0.5 to 1 uM by Western blot analysis; assay type: cell-based; conditions: dose 0.5-1 µM; in short: as §1
[6] = target: Vascular endothelial growth factor receptor 2 (Homo sapiens) (UniProt P35968); assay: Inhibition of recombinant human KDR (790 to end residues) assessed as residual activity at 1 uM using myelin basic protein as substrate incubated for 40 mins by [gamma-33P]-ATP scintillation counting based radiometry assay relative to control
H9c2 [7] = assay: Inhibition of OGD-induced apoptosis in rat H9c2 cells incubated for 24 hrs by annexinV-FITC and PI staining based flow cytometry analysis; assay type: functional, cell-based; conditions: dose 0.5-1 µM
[8] = Toxicity in C57BL/6 mouse assessed as effect on morphology of main organs at 25 mg/kg, ip administered for 28 days and observed on day 28 by H and E staining based fluorescence microscopy; assay type: organism-based; conditions: in vivo, 672 h, time 28 day
In short: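 Main organs of MI-model C57BL/6 mice, given 25 mg/kg ip every two days or sham-operated, examined by H&E staining of tissue sections for morphology.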

H9c2 [9] = assay: Inhibition of OGD-induced apoptosis in rat H9c2 cells assessed as early apoptotic cells at 0.5 uM incubated for 24 hrs by annexinV-FITC and PI staining based flow cytometry analysis (reference value: 3.53 %); assay type: functional
[10] = target: T1, Serine/threonine-protein kinase TNNI3K (Rattus norvegicus) (UniProt Q7TQP6); assay: Inhibition of TNNI3K in rat H9c2 cells assessed as reduction in p38 phosphorylation at 0.5 to 1 uM by Western blot analysis; assay type: cell-based; conditions: dose 0.5-1 µM; in short: as §1
T1 sequence (whole entry): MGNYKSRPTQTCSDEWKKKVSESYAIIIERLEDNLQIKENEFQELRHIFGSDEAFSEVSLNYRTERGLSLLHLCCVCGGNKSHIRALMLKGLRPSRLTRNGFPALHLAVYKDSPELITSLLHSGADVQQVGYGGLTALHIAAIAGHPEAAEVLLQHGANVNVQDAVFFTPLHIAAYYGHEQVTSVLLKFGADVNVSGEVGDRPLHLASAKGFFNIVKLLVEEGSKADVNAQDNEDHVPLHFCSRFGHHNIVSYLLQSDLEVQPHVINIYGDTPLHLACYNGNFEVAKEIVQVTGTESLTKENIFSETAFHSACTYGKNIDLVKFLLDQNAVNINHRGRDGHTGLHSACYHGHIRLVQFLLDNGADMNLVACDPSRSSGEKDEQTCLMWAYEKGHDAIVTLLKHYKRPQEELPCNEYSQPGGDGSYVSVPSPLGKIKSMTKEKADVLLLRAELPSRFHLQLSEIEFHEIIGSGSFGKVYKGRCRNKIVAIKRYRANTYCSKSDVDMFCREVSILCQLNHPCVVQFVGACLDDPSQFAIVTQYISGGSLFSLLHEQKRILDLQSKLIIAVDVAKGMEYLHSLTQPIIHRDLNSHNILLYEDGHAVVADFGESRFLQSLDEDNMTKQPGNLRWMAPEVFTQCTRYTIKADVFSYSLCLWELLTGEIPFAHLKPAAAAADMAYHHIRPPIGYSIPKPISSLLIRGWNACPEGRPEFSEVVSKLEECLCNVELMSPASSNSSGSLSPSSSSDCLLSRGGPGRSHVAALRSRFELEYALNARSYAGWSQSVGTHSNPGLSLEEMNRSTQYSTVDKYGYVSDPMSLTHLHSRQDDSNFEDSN

H9c2 [11] = assay: Inhibition of OGD-induced apoptosis in rat H9c2 cells assessed as reduction in GSDMD activation at 0.5 to 1 uM by Western blot analysis; assay type: functional, cell-based; conditions: dose 0.5-1 µM; in short: as §1
H9c2 [12] = assay: Inhibition of OGD-induced apoptosis in rat H9c2 cells assessed as reduction in GSDMD level at 0.5 to 1 uM by Western blot analysis; assay type: functional, cell-based; conditions: dose 0.5-1 µM; in short: as §1

Mitogen-activated protein kinase 1 and 3 (ERK2 and ERK1) (Rattus norvegicus), sequence (P21708 whole entry, looked up): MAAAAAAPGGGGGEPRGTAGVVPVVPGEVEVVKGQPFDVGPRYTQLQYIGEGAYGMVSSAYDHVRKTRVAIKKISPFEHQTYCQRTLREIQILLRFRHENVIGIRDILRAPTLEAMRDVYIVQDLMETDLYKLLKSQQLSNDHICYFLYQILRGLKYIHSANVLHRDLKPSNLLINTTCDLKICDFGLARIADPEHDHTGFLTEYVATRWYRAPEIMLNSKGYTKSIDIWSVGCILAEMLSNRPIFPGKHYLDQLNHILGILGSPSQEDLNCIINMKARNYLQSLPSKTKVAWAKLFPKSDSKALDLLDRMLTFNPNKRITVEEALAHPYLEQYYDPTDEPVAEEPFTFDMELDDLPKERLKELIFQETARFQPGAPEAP
Mitogen-activated protein kinase 1 and 3 (ERK2 and ERK1) (Rattus norvegicus), sequence (P63086 whole entry, looked up): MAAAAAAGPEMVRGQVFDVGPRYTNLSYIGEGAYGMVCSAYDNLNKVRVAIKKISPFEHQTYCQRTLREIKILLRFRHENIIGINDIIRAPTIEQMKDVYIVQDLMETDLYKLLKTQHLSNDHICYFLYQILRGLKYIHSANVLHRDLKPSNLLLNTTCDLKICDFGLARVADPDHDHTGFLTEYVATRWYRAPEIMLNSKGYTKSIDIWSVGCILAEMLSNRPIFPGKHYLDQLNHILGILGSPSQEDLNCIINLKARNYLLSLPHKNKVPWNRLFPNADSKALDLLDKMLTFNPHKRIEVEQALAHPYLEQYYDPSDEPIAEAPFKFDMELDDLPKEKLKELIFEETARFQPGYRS
Vascular endothelial growth factor receptor 2 (Homo sapiens), sequence (P35968 whole entry): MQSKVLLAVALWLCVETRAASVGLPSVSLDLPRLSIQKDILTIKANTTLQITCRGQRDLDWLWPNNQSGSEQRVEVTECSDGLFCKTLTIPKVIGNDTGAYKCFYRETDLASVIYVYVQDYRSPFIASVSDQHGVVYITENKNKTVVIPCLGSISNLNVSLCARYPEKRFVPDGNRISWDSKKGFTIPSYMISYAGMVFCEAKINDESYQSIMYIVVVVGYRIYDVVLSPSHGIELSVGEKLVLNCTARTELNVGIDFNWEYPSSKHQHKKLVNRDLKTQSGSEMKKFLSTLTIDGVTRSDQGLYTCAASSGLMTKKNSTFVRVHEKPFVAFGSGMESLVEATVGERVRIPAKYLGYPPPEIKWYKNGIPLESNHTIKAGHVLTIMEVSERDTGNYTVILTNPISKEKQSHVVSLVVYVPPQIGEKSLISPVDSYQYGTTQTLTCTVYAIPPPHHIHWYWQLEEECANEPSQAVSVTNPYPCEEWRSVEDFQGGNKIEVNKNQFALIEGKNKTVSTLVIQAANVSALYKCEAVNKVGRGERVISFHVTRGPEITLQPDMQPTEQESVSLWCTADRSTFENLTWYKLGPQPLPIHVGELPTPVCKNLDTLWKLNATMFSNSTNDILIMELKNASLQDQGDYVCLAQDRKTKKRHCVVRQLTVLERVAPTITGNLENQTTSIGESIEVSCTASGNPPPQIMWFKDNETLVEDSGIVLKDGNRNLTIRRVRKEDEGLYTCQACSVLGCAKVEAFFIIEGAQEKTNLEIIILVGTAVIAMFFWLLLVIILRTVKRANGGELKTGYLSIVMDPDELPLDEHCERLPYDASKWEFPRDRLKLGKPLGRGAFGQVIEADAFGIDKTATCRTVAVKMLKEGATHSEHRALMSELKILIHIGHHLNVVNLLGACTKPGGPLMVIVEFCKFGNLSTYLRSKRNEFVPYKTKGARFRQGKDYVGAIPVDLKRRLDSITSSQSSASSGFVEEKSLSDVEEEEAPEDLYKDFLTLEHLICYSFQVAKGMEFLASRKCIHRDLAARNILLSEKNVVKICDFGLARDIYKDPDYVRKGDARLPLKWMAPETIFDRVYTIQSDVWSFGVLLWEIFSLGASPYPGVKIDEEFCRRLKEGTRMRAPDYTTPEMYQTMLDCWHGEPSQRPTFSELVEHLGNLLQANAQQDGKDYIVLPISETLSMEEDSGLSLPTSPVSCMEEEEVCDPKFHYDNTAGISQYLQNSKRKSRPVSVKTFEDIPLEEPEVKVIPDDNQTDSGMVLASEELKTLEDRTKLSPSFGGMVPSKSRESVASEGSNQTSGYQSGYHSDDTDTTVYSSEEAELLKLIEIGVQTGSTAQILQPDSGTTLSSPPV

For `CN(C)CCCN1CCc2c(sc3ncnc(Nc4ccc(N(C)C)c(NC(=O)c5ccco5)c4)c23)C1`, the inhibition (H9c2 [1]) was “inactive”, the inhibition at 1 µM (H9c2 [2]) was 3.17% and the inhibition (H9c2 [3]) was “Active”. For the same molecule, the inhibition (H9c2 [4]) was “inactive”, the inhibition [5] was “inactive” and the Activity [6] was 80%. For the same molecule, the inhibition (H9c2 [7]) was “Dose-dependent effect”, the Activity [8] was “Non-Toxic” and the inhibition at 0.5 µM (H9c2 [9]) was 3.59%. For the same molecule, the inhibition [10] was “Active”, the inhibition (H9c2 [11]) was “Active” and the inhibition (H9c2 [12]) was “inactive”.
